Rows were chosen to be rich in hits. Some 4.8% of all compounds tested hit in one or more screens of this group.
PAFAH1B2 inh – PAFAH1B2 enzyme inhibitors, primary screen, biochemical, fluorescence polarization, human | recombinant PAFAH1B2, FP-rhodamine activity probe | inhibition, % at 3.39 µM | Platelet-activating factor acetylhydrolase IB subunit alpha2 (Homo sapiens), P68402 | 1.2% of 340,000 active;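 active = inhibition above the mean of all tested compounds plus 3 SD, cut at about 24% in these data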;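 note: 0% = enzyme with DMSO and 100% = wells lacking PAFAH1B2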
Target sequence (P68402 whole entry, looked up): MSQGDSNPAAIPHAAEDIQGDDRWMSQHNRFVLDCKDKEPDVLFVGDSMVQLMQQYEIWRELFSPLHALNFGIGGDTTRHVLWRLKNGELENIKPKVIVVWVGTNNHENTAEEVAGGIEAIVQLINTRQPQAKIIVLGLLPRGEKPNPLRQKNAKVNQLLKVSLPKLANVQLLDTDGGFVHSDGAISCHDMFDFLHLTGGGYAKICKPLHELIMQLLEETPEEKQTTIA
UCH37 DUB inh – inhibitors of human UCH37 deubiquitinase, primary screen, biochemical, Ub-AMC cleavage, fluorescence; purified proteasome/UCH37; inhibition, % (no concentration beside the values); 0.33% of 330,000 active;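 active = mean inhibition over replicate wells above about 20%, limit read from the data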;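 note: 0% = compound-free wells with enzyme and 100% = wells lacking proteasome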
Target sequence (Q9Y5K5 whole entry, looked up): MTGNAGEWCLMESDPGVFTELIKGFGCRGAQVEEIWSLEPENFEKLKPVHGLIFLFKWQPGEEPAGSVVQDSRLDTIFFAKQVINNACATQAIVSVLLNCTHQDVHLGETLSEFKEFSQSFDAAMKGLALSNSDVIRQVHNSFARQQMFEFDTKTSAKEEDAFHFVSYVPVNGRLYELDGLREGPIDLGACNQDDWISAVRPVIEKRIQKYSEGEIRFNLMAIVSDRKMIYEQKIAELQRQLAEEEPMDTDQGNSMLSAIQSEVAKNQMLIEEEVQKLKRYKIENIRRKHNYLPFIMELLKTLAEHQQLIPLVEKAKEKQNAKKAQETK
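Material: human UCH37 enzyme supplied as purified proteasome complex / Amount: 0.15 nM proteasome as dispensed / Buffer or medium: pH 7.4 Tris-HCl (50 mM) with ovalbumin, ATP-MgCl2, DTT / Times: preincubation 30 min, reaction 25 min, room temperature / Technique: AMC fluorescence from Ub-AMC cleavage, excitation 355 nm, emission 460 nm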
NR3A LBD binder – binders of NR3A ligand-binding domain, primary screen, biophysical, differential scanning fluorimetry, uHTS. Glutamate receptor ionotropic, NMDA 3A (GRIN3A) ligand-binding domain. NR3A LBD differential scanning fluorimetry, Tm shift; 0% = protein alone, 100% = glycine-bound protein. Tm shift relative to glycine control, % at 25 µM. 2.5% of 340,000 active;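 active = melting temperature shift of at least 10% of the positive control shift, at one fixed dose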
PAFAH2 inh – PAFAH2 enzyme inhibitors, primary screen, biochemical, fluorescence polarization, human; recombinant PAFAH2, FP-rhodamine activity probe; Platelet-activating factor acetylhydrolase 2, cytoplasmic (Homo sapiens), Q99487; inhibition, % at 3.39 µM; AID 492956, 2010; 0.99% of 340,000 active;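 active = inhibition above the mean over all tested compounds plus 3 SD, cut at about 30% in these data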;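 note: inhibitors block probe labeling of enzyme so polarization drops; 0% = enzyme with DMSO and 100% = wells lacking PAFAH2 protein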
pPAFAH FP inh – pPAFAH enzyme inhibitors, primary screen, biochemical, fluorescence polarization, human; Platelet-activating factor acetylhydrolase (Homo sapiens), Q13093; recombinant pPAFAH, FP-rhodamine probe fluorescence polarization; inhibition, % at 3.39 µM; 1.5% of 330,000 active;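 active = inhibition above the mean inhibition across the screen plus 3 SD, cut at about 25% in these data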;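 note: inhibitors block binding of the rhodamine activity-based probe so polarization drops; 0% = enzyme with DMSO and 100% = wells lacking pPAFAH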
PAFAH1B3 inh – PAFAH1B3 enzyme inhibitors, primary screen, biochemical, fluorescence polarization, human | Platelet-activating factor acetylhydrolase IB subunit alpha1 (Homo sapiens), Q15102 | recombinant PAFAH1B3, FP-rhodamine probe | 0.28% of 340,000 active | inhibition, % at 3.39 µM;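 active = inhibition above the screen-wide average of all tested compounds plus 3 SD, cut at about 25% in these data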;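 note: 0% = enzyme with DMSO only and 100% = wells lacking PAFAH1B3 protein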
Active calls of the source: *; i = inactive; x = no result shown; ! = not active in a repeat.

SMILES	PAFAH1B2 inh	UCH37 DUB inh	NR3A LBD binder	PAFAH2 inh	pPAFAH FP inh	PAFAH1B3 inh
CC(CC(=O)Nc1ccc(C)c(Cl)c1)=NNC(=O)c1cccc(O)c1	x	1.1	x	x	x	x
O=C(CSc1nnc(-c2ccc(O)cc2)o1)Nc1ccc2c(c1)OCCO2	5.0	1.3	7.2	6.7	-2.1	5.3
CCOc1cc(CNC(C)(C)CO)cc(Br)c1OCc1ccc(Cl)cc1Cl	2.7	3.2	1.4	7.4	34.0*	1.3
Cc1ccc(CNC(=O)CON=Cc2ccc3c(c2)OCO3)cc1	x	2.8	x	x	x	x
O=C(CN1CCN(C(=O)c2ccco2)CC1)Nc1cc(C(F)(F)F)ccc1Cl	4.1	1.1	14.2*	3.0	-0.6	8.1
Cn1cccc1C=NNC(=O)c1ccc[n+]([O-])c1	x	15.2	x	x	x	x
O=C(Nc1ccc(Cl)c(Cl)c1)C1CC(=O)N(c2ccc(Br)cc2)C1 (stereo not given)	-6.0	5.4	28.2*	-21.9	-6.8	-3.1
Cc1ccc(S(=O)(=O)N2CCCCC2)cc1NC(=O)Nc1ccc(Cl)cc1Cl	-2.5	1.4	13.6*	-1.1	4.2	0.5
O=C(Nc1ccccc1)Nc1cc(Cl)cc(Cl)c1	-18.5	x	x	-52.2	-47.3	-28.6
O=C(Cc1cc(=O)[nH][nH]1)N/N=C/C(Cl)=C/c1ccccc1	7.9	x	-2.5	-2.7	26.5*!	0.4
CC(=NNC(=O)c1ccccc1)c1nc2ccccc2n1C	x	3.4	x	x	x	x
CCc1ccc(-n2c(SCC(=O)Nc3ccc(C(=O)O)cc3)nnc2-c2ccncc2)cc1	x	2.7	-1.2	x	-0.5	x
CN(C(=O)COC(=O)c1cc(-c2ccccc2Cl)nc2ccccc12)C1CCS(=O)(=O)C1 (stereo not given)	-0.3	0.7	2.8	-1.0	27.4*	3.9
CCc1ccc(NC(=O)CON=C(C)c2cc3ccccc3o2)cc1	x	-0.5	x	x	x	x
COCCn1c(N)c(S(=O)(=O)c2cccs2)c2nc3ccccc3nc21	24.7*	i	2.1	10.7	-5.5	47.7*
COc1ccc(Cl)cc1NC(=O)c1nnn(CC(=O)Nc2ccc(OC)c(OC)c2)c1N	-0.2	3.0	-1.3	5.3	3.7	2.1
O=C(NN=Cc1ccc(OCC(=O)N2CCCCC2)cc1)c1ccccc1	x	3.8	x	x	x	x
NC(=O)NC(=O)C[n+]1cccc(C=NO)c1	x	0.3	x	x	x	x
Cc1ccccc1C(=O)NN1C(=O)CSC1=S	-0.9	2.1	-0.7	-4.3	-9.1	-2.9
CCS(=O)(=O)c1ccc(O)c(NC(=O)COc2ccc(Br)cc2)c1	33.9*	2.0	-1.1	79.9*	5.4	3.3
Cc1ccc(OCCSc2nc(NC(C)C)nc(NC(C)C)n2)cc1	2.3	1.8	23.1*	-2.1	2.2	4.0
Cc1ccc(/C(N)=N/OC(=O)CCc2ccccc2)cc1	9.0	-1.6	-12.8	2.9	3.9	1.9
NS(=O)(=O)c1ccc(NC(=O)COC(=O)/C=C/c2ccc([N+](=O)[O-])cc2)cc1	-0.8	3.7	-4.9	1.8	3.5	6.4
Cc1ccc(S(=O)(=O)N2CCN(CC(=O)NN=Cc3ccccc3OCC(=O)O)CC2)cc1	x	2.0	x	x	x	x
O=C(CON=Cc1ccccc1)Nc1c(F)c(F)c(F)c(F)c1F	x	2.7	x	x	x	x
SMILES	PAFAH1B2 inh	UCH37 DUB inh	NR3A LBD binder	PAFAH2 inh	pPAFAH FP inh	PAFAH1B3 inh
O=C(OCc1c(Cl)cccc1Cl)c1cnccn1	6.7	-2.2	0.8	2.4	2.9	2.0
O=C(COC(=O)c1ccccc1NC(=O)c1ccco1)NC1CC1	-3.9	2.9	-0.8	0.3	4.3	2.7
Cn1cccc1/C=C1/SC(=S)N(CC(=O)O)C1=O	-0.5	22.9*	1.0	-0.2	3.0	8.4
CC(C)C[C@@H](CN1CCCC1CN1C(=S)NC[C@@H]1Cc1ccc(O)cc1)N1C[C@H](Cc2ccc(O)cc2)N(CCc2ccccc2)C1=S (stereo not given in full)	-4.0	x	23.9*	7.5	x	-7.6
CC1Sc2ccc(C(=O)OCc3ccccc3Cl)cc2NC1=O (stereo not given)	3.1	1.3	-32.1	9.6	29.3*	3.8
COc1ccc(C(C)=NN2CCOCC2)c(O)c1	x	2.2	x	x	x	x
Cc1[nH]c2ccccc2c1C=NNC(=O)c1cccc(F)c1	x	4.6	x	x	x	x
COc1cccc(C=NNC(C)=O)c1OC/C=C/c1ccccc1	x	3.1	x	x	x	x
CCc1cc(=O)oc2cc(OC(=O)c3ccco3)ccc12	3.9	i	476.1*	2.8	0.4	7.7
Nc1c(S(=O)(=O)c2cccs2)c2nc3ccccc3nc2n1Cc1ccccc1	0.3	-247.4	1.4	-9.4	5.8	1.9
CCC(=NNC(=O)CSCc1ccc(Cl)cc1)c1ccc2c(c1)OCCO2	x	-1.0	x	x	x	x
O=C(CCc1ccc(S(=O)(=O)N2CCOCC2)cc1)NN=Cc1cccc(O)c1	x	2.3	x	x	x	x
O=S1(=O)c2ccccc2OC(COCc2ccccc2)CN1Cc1ccccc1 (stereo not given)	3.1	1.4	18.1*	-1.0	-1.2	6.2
O=C(NC(NC(=S)Nc1ccccc1)C(Cl)(Cl)Cl)c1cccc(Cl)c1 (stereo not given)	-13.4	-5.6	23.6*	-33.9	-27.5	-17.7
Cc1ccc(NC(=O)COC(=O)C2CCN(c3ccc(C(F)(F)F)cn3)CC2)cc1	8.9	0.8	8.0	12.9	6.6	9.5
CCN(C(=O)CSc1cc(-c2ccccc2)c2ccc(OC)cc2n1)C1CCS(=O)(=O)C1 (stereo not given)	3.2	1.6	-2.7	-4.0	26.2*	9.6
C/C(N)=C(/C#N)C(=O)COC(=O)CCSc1ccccc1	26.5*!	4.1	-1.0	12.5	7.8	2.5
O=C(NC(NC(=S)Nc1ccc(Cl)cc1Cl)C(Cl)(Cl)Cl)c1cccc([N+](=O)[O-])c1 (stereo not given)	-13.0	4.7	20.7*	-43.3	-48.6	-17.8
CN(C(=O)COC(=O)C(C)(C)Oc1ccc(Cl)cc1)c1c(N)n(Cc2ccccc2)c(=O)[nH]c1=O	4.7	3.2	-0.3	4.2	28.9*	3.0
COC(=O)c1ccc(S(=O)(=O)NCc2ccc(OC)cc2)n1C	28.7*	2.2	1.2	3.6	-0.1	6.8
COc1ccc(-n2c(SCC#N)nnc2-c2ccc(NS(=O)(=O)c3ccc(C)cc3)cc2)cc1	3.8	0.7	-13.2	7.4	26.1*	6.2
O=C(c1cc(COc2ccc(F)cc2Cl)on1)N1CCN(C2CCCC2)CC1	1.5	4.7	-4.1	-6.9	26.0*	3.8
O=C(NCCC1=CCCCC1)C1CCCN(S(=O)(=O)c2cnc[nH]2)C1 (stereo not given)	26.5*	13.4	-1.2	1.0	6.3	0.1
O=C(Nc1nc(-c2ccccn2)cs1)c1ccc(Cl)s1	2.7	-8.8	19.2*	-2.9	9.3	9.1
COc1ccc(S(=O)(=O)/N=C2\C=C(Nc3ccc(O)cc3)C(=O)c3ccccc32)cc1	24.8*	x	3.2	43.2*	25.7*	70.4*

Screening data: PubChem BioAssay, several laboratories
